# Assay results reported in ChEMBL document CHEMBL2380281, “Synthesis of proline analogues as potent and selective cathepsin S inhibitors” (Bioorg Med Chem Lett, 2013).
# What was measured:
# Cathepsin S = Cathepsin S (Homo sapiens, UniProt P25774); experiment: Inhibition of human cathepsin-S
# Cathepsin B = Cathepsin B (Homo sapiens, UniProt P07858); experiment: Inhibition of human cathepsin-B
# In short: (§1)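 Human cathepsin B and K activity measured with a SensoLyte 520 cathepsin activity assay kit; LHVS as pan-cathepsin positive control.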
# Cathepsin K = target: T1, Cathepsin K (Homo sapiens, UniProt P43235); experiment: Inhibition of human cathepsin-K; in short: as §1
# T1 sequence (P43235 whole entry): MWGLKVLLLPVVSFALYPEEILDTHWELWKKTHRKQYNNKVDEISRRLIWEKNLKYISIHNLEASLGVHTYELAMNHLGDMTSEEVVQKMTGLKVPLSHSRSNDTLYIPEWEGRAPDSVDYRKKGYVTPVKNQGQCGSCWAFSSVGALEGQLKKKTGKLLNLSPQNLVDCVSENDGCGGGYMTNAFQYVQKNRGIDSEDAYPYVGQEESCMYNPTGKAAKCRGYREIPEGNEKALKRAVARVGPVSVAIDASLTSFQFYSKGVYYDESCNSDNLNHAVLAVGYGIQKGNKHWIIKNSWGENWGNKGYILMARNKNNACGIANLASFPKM
# Chain of Cathepsin S (P25774 whole entry): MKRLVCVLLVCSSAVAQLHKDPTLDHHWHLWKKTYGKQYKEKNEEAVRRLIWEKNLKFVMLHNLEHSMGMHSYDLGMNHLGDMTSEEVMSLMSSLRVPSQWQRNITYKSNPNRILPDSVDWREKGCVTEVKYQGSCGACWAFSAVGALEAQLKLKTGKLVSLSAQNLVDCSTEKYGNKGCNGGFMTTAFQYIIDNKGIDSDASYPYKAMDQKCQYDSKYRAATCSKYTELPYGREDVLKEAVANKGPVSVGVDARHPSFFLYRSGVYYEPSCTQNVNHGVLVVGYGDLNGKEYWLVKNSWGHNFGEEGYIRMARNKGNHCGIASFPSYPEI
SMILES,IC50 (Cathepsin S),IC50 (Cathepsin B),IC50 (Cathepsin K)
CCC(NC(=O)[C@@H]1C[C@@H](S(=O)(=O)c2ccccc2)CN1c1ccccc1)C(=O)c1nc2ccccc2o1 (stereo partly specified),12.4 nM,–,–
CC(=O)N1C[C@H](S(=O)(=O)c2ccccc2)C[C@H]1C(=O)NC(Cc1ccccc1)C(=O)c1nc2ccccc2o1 (stereo partly specified),> 100 nM,–,–
CCC(NC(=O)[C@@H]1C[C@@H](S(=O)(=O)c2ccccc2)CN1C(=O)C1CCCCC1)C(=O)c1nc2ccccc2o1 (stereo partly specified),3.3 nM,> 10000 nM,> 10000 nM
O=C(CNC(=O)[C@@H]1C[C@@H](S(=O)(=O)c2ccccc2)CN1C(=O)C1CCCCC1)c1nc2ccccc2o1,36.6 nM,–,–
CCC(NC(=O)[C@@H]1C[C@@H](S(=O)(=O)c2ccccc2)CN1S(C)(=O)=O)C(=O)c1nc2ccccc2o1 (stereo partly specified),3.5 nM,–,–
CCC(NC(=O)[C@@H]1C[C@@H](S(=O)(=O)c2ccccc2)CN1C(C)=O)C(=O)c1nc2ccccc2o1 (stereo partly specified),3.3 nM,–,–
CC(=O)N1C[C@H](S(=O)(=O)c2ccccc2)C[C@H]1C(=O)NC(C(=O)c1nc2ccccc2o1)C(C)C (stereo partly specified),24.6 nM,–,–
CCC(NC(=O)[C@@H]1C[C@@H](S(=O)(=O)c2ccccc2)CN1C(=O)C(F)(F)F)C(=O)c1nc2ccccc2o1 (stereo partly specified),2.7 nM,–,–

# Now from value to compound:
IC50 (Cathepsin S),IC50 (Cathepsin B),IC50 (Cathepsin K),SMILES
3.2 nM,–,–,CCC(NC(=O)[C@@H]1C[C@@H](S(=O)(=O)c2ccc(-n3cccn3)cc2)CN1C(C)=O)C(=O)c1nc2ccccc2o1 (stereo partly specified)
> 1000 nM,–,–,CCC(NC(=O)[C@@H]1C[C@@H](Oc2ccccc2)CN1C(C)=O)C(=O)c1nc2ccccc2o1 (stereo partly specified)
3.5 nM,–,–,CCC(NC(=O)[C@@H]1C[C@@H](S(=O)(=O)c2ccccc2)CN1C(=O)c1cccnc1)C(=O)c1nc2ccccc2o1 (stereo partly specified)
3.1 nM,–,–,CCC(=O)N1C[C@H](S(=O)(=O)c2ccccc2)C[C@H]1C(=O)NC(CC)C(=O)c1nc2ccccc2o1 (stereo partly specified)
4.3 nM,–,–,CC[C@@H](NC(=O)[C@@H]1C[C@@H](S(=O)(=O)c2ccccc2)CN1C(C)=O)C(=O)c1nc2ccccc2o1
1.9 nM,3 nM,4 nM,CC(C)C[C@@H](NC(=O)N1CCOCC1)C(=O)N[C@@H](/C=C/S(=O)(=O)c1ccccc1)CCc1ccccc1
4.1 nM,> 10000 nM,> 10000 nM,CCC(NC(=O)[C@@H]1C[C@@H](S(=O)(=O)c2ccccc2)CN1C(=O)c1ccc(-c2ccccc2)cc1)C(=O)c1nc2ccccc2o1 (stereo partly specified)
